Measurements from different studies.
Compare with care: the assays were run in different laboratories.
Observed: cell growth or viability

COc1cc(Nc2nccc(-c3cnn4nc(OC)ccc34)n2)cc(C(F)(F)F)c1 — IC50 (LoVo; ATP luminescence): 0.16 µM
Cc1cccc(-n2ncc(Br)c(Br)c2=O)c1 — IC50 (NCI-H1650; resazurin; 96 h): 0.74 µM
O=c1[nH]cc(F)c(=O)[nH]1 — IC50 (RD; WST-1; 48 h): 21.1 µM
CC(C)c1cc(C(=O)N2Cc3ccccc3C2)c(O)c2c1C(=O)C(F)(F)C2 — IC50 (UMUC3; ATP luminescence; 72 h): > 100 µM
CC(C)Cc1ccc(-c2nn(-c3ccc(S(C)(=O)=O)cc3)cc2/C=N/N=c2\[nH]c(-c3ccc([N+](=O)[O-])cc3)cs2)cc1 — IC50 (F180; MTT; 48 h): 23.6 µM
CCOc1cc(OCC)cc(C(=O)O[C@@H]2CN3Cc4c(cc5c(c4OC)OCO5)[C@@]24C=C[C@H](OC)C[C@@H]34)c1 — IC50 (A2780; WST-1): 7.8 µM
CC(C)c1cc(C(=O)N2Cc3ccccc3C2)c(O)c2c1C(=O)C=C2 — IC50 (UMUC3; ATP luminescence; 72 h): 1.18 µM
C[C@]12CC[C@H](O)CC1=CC[C@@H]1[C@@H]2CC[C@]2(C)C(n3cnc4ccccc43)=CC[C@@H]12 — IC50 (LAPC4; MTT; 7 days): 4 µM
CCCCCC/N=C1\c2cc(C(N)=O)nc3c(N)c(Cl)c(N)c(c23)N1C — IC50 (HCC44): 1.1 µM
COc1cc(N2CCC(N3CCN(C)CC3)CC2)ccc1Nc1ncc(Cl)c(Nc2ccccc2S(=O)(=O)C(C)C)n1 — IC50 (RD; 72 h): 0.25 µM
CC1Cc2c(O)c(C(=O)N3Cc4ccccc4C3)cc(C(C)C)c2C1=O (centres unmarked) — IC50 (UMUC3; ATP luminescence; 72 h): 70.4 µM
CC(=O)OC[C@H]1O[C@@H]([S-])[C@H](OC(C)=O)[C@@H](OC(C)=O)[C@@H]1OC(C)=O.CCP(CC)CC.[Au+] — IC50 (IMR-90; resazurin): 6.77 µM
COc1cc(/C=C/C(=O)/C=C/c2c(C)nn(-c3ccccc3)c2Cl)ccc1O — IC50 (LLC-PK1; MTT; 72 h): 9.56 µM
Cn1nnc2c(C(=O)N3CCCC3)ncn2c1=O — IC50 (U-118-MG; resazurin; 7 days): 136 µM
CC(C)c1cc(C(=O)N2Cc3ccccc3C2)c(O)c2c1C(=O)C(C)(C)C2 — IC50 (UMUC3; ATP luminescence; 72 h): 51.9 µM
Cn1nnc2c(C(N)=O)ncn2c1=O — IC50 (U-118-MG; resazurin; 7 days): 322 µM
COc1cc(/C=C/C(=O)/C=C/c2cn(-c3ccccc3)nc2-c2ccccc2)ccc1O — IC50 (LLC-PK1; MTT; 72 h): 15.8 µM
CS(=O)(=O)c1ccc(-n2cc(/C=N/N=c3\[nH]c(-c4ccc([N+](=O)[O-])cc4)cs3)c(-c3ccc(Br)cc3)n2)cc1 — IC50 (F180; MTT; 48 h): 71.8 µM
Cc1cc(Nc2ncc(Cl)c(Nc3ccccc3S(=O)(=O)C(C)C)n2)c(OC(C)C)cc1C1CCNCC1 — IC50 (RD; 72 h): 2.18 µM
COc1cc([C@@H]2c3cc4c(cc3[C@@H](O[C@@H]3O[C@@H]5CO[C@@H](C)O[C@H]5[C@H](O)[C@H]3O)[C@H]3COC(=O)[C@H]23)OCO4)cc(OC)c1O — IC50 (Caco-2; MTS; 48 h): 15.3 µM
